Screening results (PubChem)
Compounds with a hit are over-represented: about 3.5% of the library has one in this group of screens.
MrgX1 antag: antagonists of human MrgX1 receptor; Q96LB2; MRGX1-HEK293 calcium flux, Fluo-4, BAM8-22 antagonism; hits give low values; B-score at 10 µM; 1.3% of 310,000 active; AID 588676;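 active = calcium-response B-score plate-corrected more than 3 library SD below zero, starting fluorescence within 5 deviations, no agonist response on first addition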;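 also: peak minus trough fluorescence over baseline after final BAM8-22 challenge near maximal dose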
Target sequence (Q96LB2 whole entry, looked up): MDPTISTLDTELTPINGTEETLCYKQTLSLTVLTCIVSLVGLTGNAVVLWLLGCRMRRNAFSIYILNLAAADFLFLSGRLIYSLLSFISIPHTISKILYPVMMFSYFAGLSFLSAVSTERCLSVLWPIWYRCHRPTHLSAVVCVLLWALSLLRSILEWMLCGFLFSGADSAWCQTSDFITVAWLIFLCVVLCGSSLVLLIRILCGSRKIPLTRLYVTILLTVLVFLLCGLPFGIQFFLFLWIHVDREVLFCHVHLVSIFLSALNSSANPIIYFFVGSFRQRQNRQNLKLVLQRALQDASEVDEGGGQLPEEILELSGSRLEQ
MrgX1 agonist: activates human MrgX1 receptor signaling | Q96LB2 | MrgX1-HEK293 cells, Fluo-4 calcium fluorescence, agonist mode; hits give high values | B-score at 10 µM | 0.44% of 310,000 active | AID 588627;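 active = calcium response B-score plate-corrected fluorescence ratio at least 3 library SD, with starting fluorescence B-score inside 5 SD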
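System: HEK293 cells stably expressing human MrgX1 receptor; Dosing: test compound in the initial addition of three; Schedule: overnight plating, then 30 min 37 °C plus 30 min room-temperature dye loading; Detection: kinetic calcium dye fluorescence, Fluo-4 NW; Controls: per-plate positive and negative controls for Z′ factor.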
RGS4 act: potentiators or activators of RGS4; HEK293 M3R/inducible RGS4, carbachol calcium flux Fluo4; hits give low values; B-score at 10 µM; 0.92% of 310,000 active;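 active = B-score of the integrated calcium signal more than 4 SD below the library mean, with starting fluorescence not abnormally high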;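 also: negative B-score means reduced calcium response which marks RGS4 activation or potentiation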
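Test system: HEK293 cells with stable M3R and inducible RGS4; also added: carbachol at ECmax as muscarinic agonist stimulus; schedule: dye loading 30 min 37 °C, buffer rest 30 min RT; technique: kinetic calcium fluorescence imaging with Fluo4-AM dye, 2 µM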
RGS4 inh: inhibitors of human RGS4; 0.45% of 310,000 active; HEK293 M3R/RGS4 inducible, Fluo-4 calcium flux; hits give high values; triggered by carbachol at its EC20; AID 463165; B-score at 10 µM;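 active = B-score, a plate-corrected calcium signal, over three deviations above library mean, with baseline fluorescence within five deviations of library mean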;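 also: RGS4 expression induced by doxycycline in cells with stable M3 receptor; B-score is computed from the integrated fluorescence ratio over baseline after carbachol; higher B-score means a larger calcium signal and so more RGS4 inhibition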
Target sequence (P49798 whole entry, looked up): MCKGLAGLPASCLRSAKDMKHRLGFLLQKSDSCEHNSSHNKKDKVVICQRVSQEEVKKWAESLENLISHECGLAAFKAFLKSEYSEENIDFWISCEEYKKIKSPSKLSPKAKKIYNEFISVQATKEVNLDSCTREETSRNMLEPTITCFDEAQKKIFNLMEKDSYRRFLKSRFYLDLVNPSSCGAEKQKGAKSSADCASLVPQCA
MrgX1 allo act: allosterically activates human MrgX1 receptor signaling; MrgX1-HEK293, Fluo-4 calcium flux, FDSS; hits give high values; B-score at 10 µM; 0.63% of 310,000 active; AID 588675;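 active = plate-corrected calcium response at least 3 library SD above typical, normal starting fluorescence, not activating the receptor alone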;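 also: compound read alongside a low EC10 to EC30 dose of BAM8-22 agonist; peak minus trough fluorescence over baseline measured at the second addition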
RGS4 activ val: confirmation of RGS4 activators; shares compounds with RGS4 act; HEK293 M3R/RGS4 inducible, carbachol calcium flux Fluo4; inhibition, % at 10 µM; 89% of 1,100 active; AID 602282;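 active = inhibition above 3 SD of the buffer control wells, cut at about 41% in these data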;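 also: signal is the integrated peak-minus-minimum Fluo4 fluorescence over baseline ratio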
RGS4 act ctr: activity in cells without induced RGS4 expression; shares compounds with RGS4 act; HEK293 M3R non-induced RGS4, Fluo4 calcium flux; after carbachol challenge at its EC90; inhibition, % at 10 µM; 82% of 1,100 active; AID 602283;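 active = inhibition exceeding 3 SD of buffer-only control wells, cut at about 26% in these data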;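 also: percent drop in integrated peak-minus-baseline over baseline Fluo4 ratio after carbachol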
Starred values were filed as active, the others as inactive; i = inactive; nt = no result shown.

SMILES	MrgX1 antag	MrgX1 agonist	RGS4 act	RGS4 inh	MrgX1 allo act	RGS4 activ val	RGS4 act ctr
COc1ccc(-c2cc(C(=O)N/N=C(\C)c3cccnc3)c3ccccc3n2)c(OC)c1	i	i	i	i	i	nt	nt
COc1ccc(C(O)(C2CCCCC2)C(CN2CCOCC2)c2ccccc2)cc1 (stereo unspecified)	i	i	i	i	i	nt	nt
CCN(CC)CCNC(=O)c1ccc(NC(=O)c2c(C)nn(-c3ccc(F)cc3)c2Cl)cc1	i	i	-9.8*	i	i	92*	88*
COC(=O)c1ccc(-c2noc(CN3CCCCC3c3nccn3C)n2)cc1 (stereo unspecified)	i	i	-10*	i	i	91*	68*
CN(C)CCNC(=O)c1cc2c(s1)-c1ccc(Cl)cc1SC2	i	i	-13*	i	i	94*	93*
COCc1nc2oc3ccccc3c(=O)c2cc1C(=O)OC	i	i	i	i	i	nt	nt
Cc1cc(C)n2nc(SCc3nnc(SCCCCl)o3)nc2n1	i	i	-7.7*	i	i	78*	35*
O=C(OCCN1CCCC1)C1(c2ccccc2)CCCC1	nt	nt	-9.3*	i	nt	94*	93*
Nc1ccc(Sc2ccccc2Cl)nc1	i	i	i	i	i	nt	nt
Cc1ccc2c(c1)N(C(=O)CCC(=O)NC1CCCCCC1)CCO2	i	i	i	i	i	nt	nt
CCc1ccc(/C=C2/Sc3ccccc3N(CC(=O)NCC3CCCO3)C2=O)cc1 (stereo unspecified)	i	i	i	i	i	nt	nt
CN(C)c1ccc(C(C(=O)NC2CCCC2)N(Cc2cccnc2)C(=O)c2snc(C(N)=O)c2N)cc1 (stereo unspecified)	-6.4*	i	i	i	i	nt	nt
COc1ccc(N(C)S(=O)(=O)c2c(C)[nH]c(=O)[nH]c2=O)cc1	i	i	-8.1*	i	i	0	0
OC(C#CCN1CCCC1)(c1ccccc1)c1ccccc1	i	i	-7.6*	i	i	94*	91*
O=C(COc1coc(CN2CCN(c3ccccc3)CC2)cc1=O)NC1CCCCC1	i	i	i	i	i	nt	nt
Cc1ccc(OCCn2cc(/C=N/NC(=O)c3ccncc3)c3ccccc32)cc1	i	i	i	i	i	nt	nt
CCN1CCN(CCCNC(=O)c2ccc3c(Cl)c4c(nc3c2)CCCC4)CC1	i	i	-8.6*	i	i	82*	50*
c1ccc(COc2ccc(OCCCN3CCCCC3)cc2)cc1	i	i	-7.7*	i	i	90*	63*
CSc1nc(-c2ccccc2)nn1C(=O)c1ccccc1	i	i	i	i	i	nt	nt
CCOc1ccccc1CNS(=O)(=O)c1cc(-c2cc(C)no2)ccc1OC	i	i	i	i	i	nt	nt
Cc1cc(NS(=O)(=O)c2cc(Cl)sc2Cl)no1	i	i	i	i	i	nt	nt
CCN(CC)c1ccc(N=Cc2cc(Br)ccc2O)cc1	i	i	i	i	i	nt	nt
CCCN(C(=O)c1cn(-c2ccccc2)nc1-c1ccc(OC)cc1)C1CCS(=O)(=O)C1 (stereo unspecified)	i	i	i	i	i	nt	nt
Cc1cc(C)c2nc3nc(C)c(C)cc3c(N)c2c1	nt	nt	-9.3*	i	nt	90*	65*
Cc1nc(N2CCN(c3ccccn3)CC2)c2c(C)c(C(=O)Nc3ccc(F)cc3F)sc2n1	i	i	-9*	i	i	80*	27*
SMILES	MrgX1 antag	MrgX1 agonist	RGS4 act	RGS4 inh	MrgX1 allo act	RGS4 activ val	RGS4 act ctr
Cc1c(C)n(Cc2ccccc2)c2ncnc(NCCCN(C)C)c12	i	i	-9.4*	i	i	70*	84*
COc1ccc(C)cc1S(=O)(=O)N1CCN(C(=O)c2ncoc2-c2ccc(C)cc2)CC1	i	i	-8.2*	i	i	82*	32*
N#C/C(=C(/O)C(Cl)(Cl)Cl)c1nc2ccccc2[nH]1	i	i	i	i	i	nt	nt
O=C(OCC(=O)c1ccc(Cl)s1)c1ccc(CO)cc1	i	i	i	i	i	nt	nt
CC(C)CSC1=NSC2=NC(=O)/C(=C\c3coc4ccccc4c3=O)C(=N)N12	i	i	-12*	i	i	98*	100*
Cc1[nH]c2ccccc2c1CN1CCC(Cc2ccccc2)CC1	i	i	i	i	i	nt	nt
CC1CCN(c2ccccc2NC(=O)c2ccc(Br)o2)CC1	i	i	-9.4*	i	i	54*	0
CC(=O)Nc1ccc(OS(=O)(=O)c2ccc([N+](=O)[O-])cc2)cc1	i	i	i	i	i	nt	nt
Cc1ccc(C)c(-n2c3nc(=O)n(C)c(=O)c-3cc3ccccc32)c1	i	i	-12*	i	i	0	0
CN(C)CCNC(C(=O)Nc1cc(Cl)cc(Cl)c1)c1ccccc1 (stereo unspecified)	i	i	-9.7*	i	i	91*	49*
CC1CC2(NC(=O)NC2=O)C(C)CN1C (stereo unspecified)	i	i	i	i	i	nt	nt
CCOC(=O)Nc1ccc2c(c1)N(C(=O)C(C)N1CCCC1)c1ccccc1CC2 (stereo unspecified)	i	i	-7.9*	i	i	86*	84*
O=C(COC(=O)C1CCN(c2ccc(C(F)(F)F)cn2)CC1)c1ccc(Cl)cc1	i	i	-7.8*	i	i	76*	31*
O=C(O)CC(C(=O)O)n1nc(-c2ccccc2)cc1-c1ccccc1 (stereo unspecified)	i	i	i	i	i	nt	nt
COc1ccc(CCNC(=O)CSc2ccccc2)cc1OC	i	i	i	i	i	nt	nt
CC(C)=CCc1c(O)cc(O)c2c1OC(c1ccc(O)cc1)CC2=O (stereo unspecified)	i	i	-9.9*	i	i	90*	86*
COc1cc(NC(=O)c2cc3ccccc3cc2OC)ccc1NC(=O)c1cccs1	i	i	-9.1*	i	i	76*	0
